Data taken from ChEMBL document CHEMBL4513216, “Probing the Open Global Health Chemical Diversity Library for Multistage-Active Starting Points for Next-Generation Antimalarials” (ACS Infect Dis, 2020).

Experiment: Toxicity liver stage against HepG2, at 10uM
Format: cell-based
Set-up: test concentration 10 uM, cell line HepG2-A16-CD81EGFP
Conditions: human, HepG2-A16-CD81EGFP cells; read-out: INHIBITION
Summary of the method: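 Uninfected HepG2-A16-CD81EGFP cells, 3 × 10^3 per well, 1536-well, plated on prespotted compound at 10 μM final, parasite-free screening media added to match infected plates; puromycin 10 μM positive, DMSO 0.5% negative; run in parallel with 48 h PbLuc assay at 37 °C, 5% CO2; viability by CellTiter-Glo luminescence, normalized to controls.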

SMILES	cytotoxicity at 10 µM [%]
CC(C)=CCN1CCC(c2nnc(CN3CCN(C)CC3)n2C)CC1	-7.54
O=C(Cn1ncc(N2CCNCC2)cc1=O)NCCc1ccc(F)cc1	0.342
O=C(CSc1ccccn1)N1CCC(OCc2cccnc2)CC1	-3.84
c1ccc(CN2CCN(C3CCOC4(CCOCC4)C3)CC2)nc1 (stereo unspecified)	-0.971
Cc1cc(C)n(Cc2cc(C(=O)N[C@H]3CCCCNC3=O)n[nH]2)n1	5.97
O=C(O)c1ccccc1-c1c(-c2ccccc2)ncn1CC1CCCO1 (stereo unspecified)	2.84
CCCS(=O)(=O)N1CCC2(CCC(=O)N(CCc3ccccc3)C2)CC1	6.84
CCC(CO)N(Cc1cccc(-n2cccn2)c1)Cc1ccccn1 (stereo unspecified)	6.95
CC(C)c1nc(-c2ccc(=O)[nH]n2)n(-c2ccc3c(c2)OCO3)n1	6.46
COc1cccc(-c2cc(NCCN(C)C)nc3[nH]ccc23)n1	-3.97
CCCN(CCc1ccccc1)c1ncnc2oc(C)nc12	8.74
c1cncc(OCc2nc(C3CC3)nn2-c2ccc3c(c2)OCCO3)c1	2.4
O=S(=O)(Cc1ccccc1CN1CCOCC(O)C1)c1ccccc1 (stereo unspecified)	-22.8
c1cc2c(cc1CN1CCCC3(CCOC3)C1)OCO2 (stereo unspecified)	0.447
CC(C)c1noc(C2CCCN2C(=O)CN2CCc3ccccc32)n1 (stereo unspecified)	-8.76
COc1ccc(C(=O)C2CCCN(c3cnccn3)C2)c(C)c1 (stereo unspecified)	-2.69
CCc1ccc2nc(C)cc(C(=O)N3C[C@H]4CCC[C@@]4(CO)C3)c2c1	-2.37
Cc1cc(NC(C)c2csc(C)n2)n2nc(C)c(C)c2n1 (stereo unspecified)	5.32
COCCN(Cc1ccncc1)C(=O)C1COc2c(cccc2OC)C1 (stereo unspecified)	-14.6

SMILES	cytotoxicity at 10 µM [%]
CCc1ccc(CN(C)C(=O)c2cnc3c(c2)nc(N)n3CC)nc1	-5.55
O=C(c1cc2ccccc2s1)N1CCC(C(=O)O)(n2cccn2)CC1	11.3
Cc1nn(C)c(C)c1CCC(=O)N1CCCOC(Cn2cccn2)C1 (stereo unspecified)	-2.86
COc1ccc(C2CC(=O)Nc3c2nc2n3CCCC2)cc1O (stereo unspecified)	-2.53
CC(C)c1nc(CN2CCCN(c3nccs3)CC2)no1	-11.5
OC1(CN2CCOC(CNc3cccnn3)C2)CCCCC1 (stereo unspecified)	-4.67
Cc1ccc(CNC(=O)N(C)Cc2cnn(C)c2)s1	-11.2
N#Cc1ccc(CN2CCCC2Cn2cccn2)c(F)c1 (stereo unspecified)	-9.2
Cc1ccc(O)c(CNCC2CCCN2c2cccnn2)n1 (stereo unspecified)	-7.92
Cc1nc(-c2ccsc2)ccc1C(=O)NCCCN1CCOCC1	-13.9
O=C(CCN1C(=O)CCC1=O)NCC1(c2c(F)cccc2F)CCCC1	-9.47
Cc1cccnc1NC(=O)c1ccc(-n2ncc(C#N)c2N)cc1	-9.35
Cc1cc(CNC(=O)CN2CCCC(Cn3cncn3)C2)ccc1F (stereo unspecified)	-9.92
Cc1noc(C)c1C(=O)NCc1ccc(N2CCCCCC2)nc1	2.76
CCc1[nH]ncc1C(=O)N1CCOC(c2nc(C)n[nH]2)C1 (stereo unspecified)	-8.69
O=C(CCc1ccccc1Br)NS(=O)(=O)c1ccc2c(c1)OCCO2	-10.7
Cc1cc(C)n(C2CN(CCC(=O)NC3CCCCC3)C2)n1	1.04
CCc1n[nH]c(C2CN(C(=O)c3ccc(Cl)cn3)CCO2)n1 (stereo unspecified)	-18.3
CS(=O)(=O)NC1CCCN(C(=O)NCc2ccccc2Cl)C1 (stereo unspecified)	-12.8

SMILES	cytotoxicity at 10 µM [%]
CCn1cc(CN2CCCN(C(=O)c3cc(C)no3)CC2)cn1	3.22
Cc1cc(NC(=O)CCN2CCn3c(C)nnc3C2)no1	6.69
Cc1n[nH]c(=O)c2c(NC(=O)CN3CCOCC3C)oc(C)c12 (stereo unspecified)	-0.219
CN1CCN(C2CCN(CCOc3ccc(F)cc3)CC2)C1=O	-7.8
CC(C)OCCN1CCC(N2CCN(C)C2=O)CC1	-11.4
COCCN1CCC(NCc2cccc(F)c2)C1 (stereo unspecified)	-8.85
COc1c(CNCc2cnn(C)c2)c(C(C)C)nn1C	-7.39
Cc1noc(C)c1C(=O)N1CCCC1c1c(C)nn(C)c1Cl (stereo unspecified)	-12.6
Cc1ncc2c(n1)CN(Cc1noc(C3CC3)n1)CC2	-13.4
c1cc(OCc2ccc3c(c2)OCCO3)ccc1CNC1CC1	-0.73
COc1ccc(CN(Cc2c[nH]cn2)CC2CCCO2)c(OC)c1 (stereo unspecified)	-26
O=C(c1cccnc1)N1CCc2ncnc(C3CCOC3)c2CC1 (stereo unspecified)	4.22
CC(C)c1nc(C2CCCNC2)no1 (stereo unspecified)	0.684
Cc1ccc(CN2CC[C@H]3[C@H](CC(Cn4cccn4)N3C)C2)s1 (stereo partly specified)	6.66
CN(Cc1ccco1)C[C@H]1OC[C@@H]2CCN(Cc3cccs3)C[C@@H]21	8.11
O=C(NC1CC1)[C@H]1C[C@H]2OCC[C@H]2N(CC2CCOCC2)C1	2.98
O=C(CO)N1C[C@@H]2CC[C@H]1CN(C1Cc3ccccc3C1)C2	-11.3
NC1CCC(n2cc(C(=O)NC3CCc4ccccc4C3)nn2)CC1 (stereo unspecified)	-4.42
